An excerpt weighted towards active compounds, which were near 3.7% of everything screened.
KCNK9 inh = blocks the human KCNK9 two-pore domain potassium channel | B-score at 10 µM | Q9NPC2 | hit rate 1.2% among 310,000 | AID 488922 | HEK293 KCNK9, FluxOR thallium flux fluorescence; hits give low values;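 active means ratio B-score over 3 SD below the library mean, with starting fluorescence within 5 SD of its mean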;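 further: negative B-score means less thallium flux so channel inhibition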
KCNQ1 pot = potentiators or activators of human KCNQ1 potassium channel | B-score at 10 µM | hit rate 0.35% among 310,000 | P51787 | CHO-K1 KCNQ1, thallium flux FluxOR fluorescence; hits give high values;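 active means fluorescence ratio B-score, a plate-corrected score, at least three library SD, with initial intensity B-score within 5 SD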
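Doses: Single concentration per compound, DMSO matched to controls | Test system: KCNQ1-transfected CHO-K1 cells | Timing: 90 min dye loading and 20 min compound exposure, both at room temperature | Measured by: Kinetic FluxOR thallium fluorescence, 10-s 1-Hz baseline, 110-s post-stimulus read | Medium: Assay buffer with matched DMSO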
KCNK3 block = human KCNK3 channel inhibition, primary screen | O14649 | CHO-KCNK3 thallium flux, FluxOR fluorescence; hits give low values | B-score at 10 µM | hit rate 0.84% among 340,000 | AID 602410;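 active means B-score under library mean minus 4 SD, starting fluorescence ratio at most library mean plus 5 SD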;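 further: more negative B-score means stronger inhibition of thallium flux through KCNK3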
hERG protect = shields human hERG channel from block by proarrhythmic agents | Q12809 | CHO-hERG, FluxOR thallium flux, dofetilide IC70 present | activation (rescue from dofetilide block), less the hit threshold, % at 10 µM | hit rate 0.51% among 310,000;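 active means activation above the mean of controls blocked by dofetilide plus 5 SD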;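 further: thallium influx through hERG after potassium depolarization seen as dye fluorescence rise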
KCNQ1 block = blocks the human KCNQ1 potassium channel; B-score at 10 µM; CHO-K1 KCNQ1, FluxOR thallium flux fluorescence; hits give high values; hit rate 1.3% among 310,000; P51787; AID 2642;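 active means compounds whose thallium flux B-score, printed positive for inhibition, exceeds three library SD while starting fluorescence stays within three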;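 further: channel opened by potassium depolarization with thallium stimulus after 20 min compound exposure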
Kir21 inh = Kir2.1 (mouse) channel inhibition | P35561 | HEK293-Kir2.1, FluxOR thallium flux fluorescence; hits give low values | B-score at 10 µM | hit rate 0.85% among 310,000;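 active means fluorescence ratio B-score at or below minus 3 SD of library scores, with starting-brightness B-score within 2 SD, cut at about -4.2 in these data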;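 further: channel flux triggered by added potassium and thallium sulfate stimulus; B-score of peak minus minimum fluorescence over baseline after thallium stimulus; more negative B-score means stronger Kir2.1 block with less thallium influx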
Target sequence (P35561 whole entry, looked up): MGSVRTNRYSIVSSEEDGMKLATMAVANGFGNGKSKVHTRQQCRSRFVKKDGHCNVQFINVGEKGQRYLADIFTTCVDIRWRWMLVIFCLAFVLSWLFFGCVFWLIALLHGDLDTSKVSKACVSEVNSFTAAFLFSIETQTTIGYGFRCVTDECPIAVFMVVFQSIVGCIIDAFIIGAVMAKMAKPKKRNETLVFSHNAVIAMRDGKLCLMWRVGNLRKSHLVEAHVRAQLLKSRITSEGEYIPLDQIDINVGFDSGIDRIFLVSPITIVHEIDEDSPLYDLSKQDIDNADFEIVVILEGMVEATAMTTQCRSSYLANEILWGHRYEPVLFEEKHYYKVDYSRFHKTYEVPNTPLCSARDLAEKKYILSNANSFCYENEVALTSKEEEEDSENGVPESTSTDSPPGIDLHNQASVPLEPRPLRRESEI
Hits are given with their value; – = inactive; · = no result shown.

SMILES	KCNK9 inh	KCNQ1 pot	KCNK3 block	hERG protect	KCNQ1 block	Kir21 inh
Cc1ccccc1S(=O)(=O)c1c(C)cc(C)n(C(C)C)c1=O	–	–	–	–	–	-4.4
Cc1ccc(NC(=O)c2ccc(C)cc2)cc1	–	–	–	–	–	–
COc1ccc(-n2cc(-c3ccccc3)[n+]3c2CCCCC3)cc1	–	–	–	–	–	–
CCN(CC(=O)Nc1ccccc1C(F)(F)F)C(=O)c1cc(-c2ccccc2)nn1-c1ccccc1	–	–	–	–	–	–
CCc1ccc(C2C(C#N)=C(N)SC(N)=C2C#N)cc1	–	–	–	–	–	–
N#CC1=C(N)C2=CCCC[C@H]2[C@H](c2cccc(F)c2)C1(C#N)C#N	–	–	–	–	–	-5.4
CCOC(=O)CSC1=C(C#N)C(c2ccc(C)o2)CC(=O)N1 (configuration not stated)	–	–	–	–	–	-4.4
O=C(c1ccco1)N1CCN(C(=O)c2cc3sccc3n2Cc2ccccc2)CC1	–	–	–	–	–	–
Cn1nnnc1SC(C(=O)Nc1cccc(C(F)(F)F)c1)c1ccccc1 (configuration not stated)	-7	–	–	–	–	–
CCOC(=S)SCC(=O)Nc1ncc(C)s1	–	–	–	–	–	–
Cc1ccc(CNC(=O)C2(NC(=O)Nc3ccc(C)cc3)CCCCC2)cc1	–	–	–	4.6	–	–
COc1ccc(NC(=O)CSc2c3c(nc4ccccc24)CCC3)c(OC)c1	–	–	–	–	–	-10
CCOC(=O)c1ccc(NC(=O)COc2ccccc2CNC2CCCC2)cc1	–	–	–	–	–	–
Cc1ccc(NC(=O)Nc2cccn(Cc3c(F)cccc3Cl)c2=O)cc1	–	–	–	–	–	–
C=C(C)Cn1c(C)cc(C)c(S(=O)(=O)c2ccc(C)cc2)c1=O	-7.2	–	–	–	–	–
FC(F)(F)c1cccc(NC(=S)Nc2ccc(Cl)c(Cl)c2)c1	–	–	–	–	7	–
Cc1ccc(S(=O)(=O)NCC(=O)N2CCN(S(=O)(=O)c3ccc(Cl)cc3)CC2)cc1C	–	–	–	–	–	–
COc1ccc(NC(=O)CSc2c3c(nc4ccccc24)CCCC3)c(OC)c1	–	–	–	–	–	-4.7
CCS(=O)(=O)N1CCN=C1SCc1cccnc1	–	–	–	–	–	–
OCCC1CN(Cc2cccn2-c2ccccn2)CCN1Cc1ccccc1 (configuration not stated)	–	–	–	–	–	–
C=CCn1c(SCC(=O)O)nc2sc(CC)cc2c1=O	–	–	–	–	–	–
CCNC(=S)N1CCN(c2nc(CC)nc3sc4c(c23)CCCC4)CC1	–	–	-11.6	–	–	–
S=c1nc(Cc2ccccc2)[nH]c2ccccc12	–	48	–	44	–	–
Cc1ccccc1N1CCN(Cc2c[nH]c3ccccc23)CC1	–	–	–	–	6	-5.5
Cn1cc(C(C[N+](=O)[O-])c2ccccc2)c2ccccc21 (configuration not stated)	–	–	–	–	–	–
SMILES	KCNK9 inh	KCNQ1 pot	KCNK3 block	hERG protect	KCNQ1 block	Kir21 inh
COc1ccc(C(=O)Nc2ncc(C)s2)cc1S(=O)(=O)N1CCOCC1	·	·	–	·	·	·
O=C(CSc1n[nH]c(-c2ccc(S(=O)(=O)N3CCCCC3)cc2)n1)Nc1nccs1	–	–	–	6.5	–	–
Cc1ccc(/C=N/Nc2ncc(Cl)cc2Cl)s1	–	–	–	–	7	–
Cc1ccc(NC(=O)Cc2ccc(Cl)cc2)cc1S(=O)(=O)N1CCCCCC1	·	·	-9	·	·	·
COc1ccc(S(=O)(=O)Nc2c(C)ccc3nsnc23)cc1OC	–	–	–	–	–	-5.1
O=C(NC(=S)Nc1cccc(C(F)(F)F)c1)c1csnn1	–	63	–	54	–	–
CCC(=O)c1ccc(OCC(=O)Nc2cccc(S(=O)(=O)N(C)c3ccccc3)c2)cc1	·	·	–	·	·	·
Cc1ccn2c(NC(=O)C(C)(C)Oc3ccc(Cl)cc3)c(-c3cccs3)nc2c1	-7.4	–	–	–	–	–
COc1ccc(CCNC(=O)COC(=O)C23CC4CC(CC(C4)C2)C3)cc1	–	–	–	–	–	-7.3
Cn1ccnc1-c1nnn(-c2ccc(Cl)c(Cl)c2)n1	–	–	–	–	–	–
CCOc1ccccc1CNC(=O)C1CCN(c2nnc(C)c3c(C)n(-c4ccc(C)cc4)nc23)CC1	–	–	–	–	–	–
Cc1ccc(C2=N/C(=C\c3c(C)nn(-c4ccccc4)c3N3CCCC3)C(=O)O2)cc1	–	–	–	–	9	–
CCOC(=O)c1c(O)cc(OC)cc1CCc1ccccc1	·	·	–	·	·	·
O=C(OCc1cc(Cl)cc2c1OCOC2)c1cccnc1Cl	·	·	–	·	·	·
CC(=O)c1ccc(OCCCC(=O)OCC(=O)Nc2ccc3[nH]c(=O)[nH]c3c2)cc1	–	–	–	–	–	–
CC1CCC(NC(=O)CCn2ccc3cc(S(=O)(=O)N4CCCC4)ccc32)CC1 (configuration not stated)	–	–	–	–	–	–
CC(=O)N1CCc2cc(S(=O)(=O)N3c4ccccc4CC3C)ccc21 (configuration not stated)	–	–	–	5.4	–	–
Cc1ccc(COc2ccc(/C=N/O)cc2)cc1	–	–	–	–	–	–
CN(C)c1ccc(-c2sc(Nc3ccccc3)n[n+]2-c2ccc(F)cc2)cc1	–	–	–	–	–	–
Cc1ccc(C)c(Nc2nc(-c3ccncc3)nc3ccccc23)c1	–	–	–	–	–	–
O=C(/C(N=Nc1cccc([N+](=O)[O-])c1)=C(/O)c1ccc(Br)cc1)C(F)(F)F	-9.2	–	·	–	9	–
Cc1ccc(-c2nc3ccccc3c(=O)n2O)cc1	–	–	–	7.7	–	–
CC(C)(C)OC(=O)C(C1NC(C(=O)O)C(C)(C)S1)N1C(=O)c2ccccc2C1=O (configuration not stated)	·	·	–	·	·	·
Cc1n[nH]c(=O)c2c(NC(=O)CSc3ccccc3Cl)oc(C)c12	–	–	–	–	–	–
O=C(Nc1nc(-c2ccc(S(=O)(=O)N3CCCC3)cc2)cs1)c1cccs1	·	·	-11	·	·	·
CCOC(=O)C1CCCN(C(=S)Nc2ccc(C)cc2C)C1 (configuration not stated)	–	–	–	–	–	–
CC(=O)NC(=S)NNC(=O)COc1ccc(Br)cc1	·	·	–	·	·	·
Cc1ccc(OCCC(=O)NNC(=O)c2nn(C)c(=O)c3ccccc23)cc1	·	·	–	·	·	·

Screening results: PubChem BioAssay, Johns Hopkins Ion Channel Center
